ChEMBL document CHEMBL1146753, “Tetrahydroisoquinolines as subtype selective estrogen agonists/antagonists” (Bioorg Med Chem Lett, 2004)

Tests used:
Estrogen receptor beta = Estrogen receptor beta (Homo sapiens, UniProt Q92731); experiment: In vitro concentration required to inhibit [3H]estradiol binding to human estrogen receptor beta expressed in 293T cells; format: cell-based
Summary of the method: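 Increasing competitor concentrations from DMSO stocks. Incubated 16 h at 4 °C. Dextran-coated charcoal for 15 min at room temperature, then centrifuged. Supernatant counted by scintillation. Means of ≥3 experiments.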

Estrogen receptor = target: T1, Estrogen receptor (Homo sapiens, UniProt P03372); experiment: In vitro concentration required to inhibit [3H]estradiol binding to human estrogen receptor alpha expressed in 293T cells; format: cell-based
T1 sequence (P03372 whole entry): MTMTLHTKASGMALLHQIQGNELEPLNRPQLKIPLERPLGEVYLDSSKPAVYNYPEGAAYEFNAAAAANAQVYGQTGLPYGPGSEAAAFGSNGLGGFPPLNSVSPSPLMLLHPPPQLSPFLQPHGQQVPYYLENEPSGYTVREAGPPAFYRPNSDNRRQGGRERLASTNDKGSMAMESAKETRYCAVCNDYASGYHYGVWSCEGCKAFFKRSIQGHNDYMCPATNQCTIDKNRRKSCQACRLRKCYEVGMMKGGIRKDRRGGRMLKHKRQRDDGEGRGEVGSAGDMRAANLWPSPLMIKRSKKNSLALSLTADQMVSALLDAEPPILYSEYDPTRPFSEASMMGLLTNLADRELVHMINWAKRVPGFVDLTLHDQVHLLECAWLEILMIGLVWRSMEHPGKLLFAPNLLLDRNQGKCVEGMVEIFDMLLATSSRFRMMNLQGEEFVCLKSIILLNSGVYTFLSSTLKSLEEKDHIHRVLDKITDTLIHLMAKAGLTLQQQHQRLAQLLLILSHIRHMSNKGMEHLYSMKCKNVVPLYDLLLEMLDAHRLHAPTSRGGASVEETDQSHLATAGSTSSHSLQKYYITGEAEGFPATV

MCF7 [1] = experiment: Percent inhibition of antagonistic activity in MCF-7 cell lines derived from breast tumors that predominantly express ER-alpha; format: functional, Homo sapiens
MCF7 [2] = experiment: Inhibitory concentration required for antagonistic activity in MCF-7 cell lines derived from breast tumors that predominantly express ER-alpha; format: functional, cell-based; details: Homo sapiens
MCF7 [3] = experiment: Percent agonistic activity in MCF-7 cell lines derived from breast tumors that predominantly express ER-alpha; format: functional, Homo sapiens
Summary of the method: (§1)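 MCF7 cells plated at 6000/well in IMDM with 5% FBS and attached overnight. Steroid-depleted over 48 h with two changes of medium containing 5% charcoal-dextran stripped FBS. Compounds given as log dilutions from 10^-13 to 10^-6 M in 0.1% DMSO, 8 replicate wells each. Medium and compound renewed at day 4. DNA content measured by Hoechst 33258 after 7 days total exposure.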

MCF7 [4] = experiment: Effective concentration required for agonistic activity in MCF-7 cell lines derived from breast tumors that predominantly express ER-alpha; format: functional, cell-based; details: Homo sapiens; summary of the method: as §1

Sequence of Estrogen receptor beta (Q92731 whole entry): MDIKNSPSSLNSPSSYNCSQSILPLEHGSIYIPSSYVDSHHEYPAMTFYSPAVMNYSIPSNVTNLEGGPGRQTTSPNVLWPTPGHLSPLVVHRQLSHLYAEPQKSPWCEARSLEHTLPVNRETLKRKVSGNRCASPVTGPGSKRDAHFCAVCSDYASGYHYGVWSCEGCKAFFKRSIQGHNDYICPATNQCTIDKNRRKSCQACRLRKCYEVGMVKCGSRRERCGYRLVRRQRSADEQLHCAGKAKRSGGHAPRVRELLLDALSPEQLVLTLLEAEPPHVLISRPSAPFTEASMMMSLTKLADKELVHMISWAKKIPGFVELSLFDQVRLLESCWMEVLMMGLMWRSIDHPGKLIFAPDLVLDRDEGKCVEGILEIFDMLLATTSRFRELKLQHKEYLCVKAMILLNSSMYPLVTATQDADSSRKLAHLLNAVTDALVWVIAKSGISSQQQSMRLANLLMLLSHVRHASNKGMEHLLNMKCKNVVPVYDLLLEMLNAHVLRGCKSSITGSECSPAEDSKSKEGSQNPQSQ

Structure (SMILES) | IC50 (Estrogen receptor beta) | IC50 (Estrogen receptor) | Inhibition (MCF7 [1]) | IC50 (MCF7 [2]) | Activity (MCF7 [3]) | EC50 (MCF7 [4])
Oc1ccc2c(c1)CCN(c1ccccc1)C2c1ccc(OCCN2CCCC2)cc1 (stereo unspecified) | 22.2 nM | 11.5 nM | – | – | – | –
O=C(N1CCc2cc(O)ccc2[C@H]1c1ccc(O)cc1)C(F)(F)F | 8.9 nM | 53.6 nM | – | – | – | –
O=S(=O)(c1cccc2ccccc12)N1Cc2cc(O)ccc2C(c2ccc(O)cc2)C1 (stereo unspecified) | 10.7 nM | 28 nM | – | – | – | –
O=C(c1ccccc1)N1CCc2cc(O)ccc2C1c1ccc(OCCN2CCCC2)cc1 (stereo unspecified) | 2250 nM | 562 nM | – | – | – | –
CN(C)C(=O)/C=C/c1ccc(N2CCc3cc(O)ccc3C2c2ccccc2)cc1 (stereo unspecified) | 8.7 nM | 8 nM | – | – | – | –
CCOC(=O)N1CCc2cc(O)ccc2C1c1ccc(OCCN2CCCC2)cc1 (stereo unspecified) | 293 nM | 44.3 nM | – | – | – | –
O=C(N1CCc2cc(O)ccc2C1c1ccc(Br)cc1)C(F)(F)F (stereo unspecified) | 22 nM | 165 nM | – | – | – | –
Oc1ccc2c(c1)CCN(c1ccccc1)C2c1cccs1 (stereo unspecified) | 26.3 nM | 50 nM | – | – | – | –
Oc1ccc2c(c1)CCN(c1ccccc1)C2c1ccccc1 (stereo unspecified) | 48.8 nM | 30.7 nM | – | – | – | –
O=C(N1CCc2cc(O)ccc2[C@@H]1c1ccc(O)cc1)C(F)(F)F | > 3200 nM | > 3200 nM | – | – | – | –
O=C(N1CCc2cc(O)ccc2C1c1ccc(OCCN2CCCC2)cc1)C(F)(F)F (stereo unspecified) | 93.3 nM | 28.7 nM | 83% | 86.6 nM | – | –
O=S(=O)(c1cccc2ccccc12)N1CCc2cc(O)ccc2C1c1ccc(OCCN2CCCC2)cc1 (stereo unspecified) | 21.3 nM | 5.6 nM | 96% | 51.3 nM | – | –
Oc1ccc2c(c1)CCN(c1ccccc1)C2Cc1ccccc1 (stereo unspecified) | 66.4 nM | 6.7 nM | – | – | – | –
O=C(c1ccccc1)N1Cc2cc(O)ccc2C(c2ccc(O)cc2)C1 (stereo unspecified) | 27.9 nM | 160 nM | – | – | – | –
O=S(=O)(c1ccc2ccccc2c1)N1CCc2cc(O)ccc2C1c1ccc(OCCN2CCCC2)cc1 (stereo unspecified) | 1080 nM | 112 nM | – | – | – | –
CCCc1ccc(S(=O)(=O)N2CCc3cc(O)ccc3C2c2ccc(OCCN3CCCC3)cc2)cc1 (stereo unspecified) | 133 nM | 29.4 nM | – | – | – | –
Oc1ccc2c(c1)CCN(c1ccccc1)C2C1CCCCC1 (stereo unspecified) | 99 nM | 29.8 nM | – | – | 93% | 11.1 nM
Oc1ccc2c(c1)CCN(c1ccccc1)C2CC1CCCCC1 (stereo unspecified) | 295 nM | 53.1 nM | – | – | – | –
O=S(=O)(c1ccccc1)N1Cc2cc(O)ccc2C(c2ccc(O)cc2)C1 (stereo unspecified) | 41.7 nM | 120 nM | – | – | – | –
Oc1ccc(C2CN(Cc3ccccc3)Cc3cc(O)ccc32)cc1 (stereo unspecified) | 13.1 nM | 20.1 nM | – | – | – | –
O=C(N1CCc2cc(O)ccc2C1c1cccs1)C(F)(F)F (stereo unspecified) | 63.5 nM | 385 nM | – | – | – | –
O=C(/C=C/c1ccc(N2CCc3cc(O)ccc3C2c2ccccc2)cc1)N1CCOCC1 (stereo unspecified) | 4.8 nM | 5.9 nM | – | – | – | –
O=S(=O)(c1ccccc1)N1CCc2cc(O)ccc2C1c1ccc(OCCN2CCCC2)cc1 (stereo unspecified) | 18.5 nM | 5.2 nM | – | – | – | –
Oc1ccc2c(c1)CCN(Cc1ccc3c(c1)OCO3)C2c1ccc(OCCN2CCCC2)cc1 (stereo unspecified) | 220 nM | 9.2 nM | – | – | – | –
O=C(N1Cc2cc(O)ccc2C(c2ccc(O)cc2)C1)C(F)(F)F (stereo unspecified) | 11.4 nM | 123 nM | – | – | – | –
Cc1ccc(S(=O)(=O)N2CCc3cc(O)ccc3C2c2ccc(OCCN3CCCC3)cc2)cc1 (stereo unspecified) | 71.2 nM | 24.8 nM | 66% | 29.8 nM | – | –
CC(C)C1c2ccc(O)cc2CCN1c1ccccc1 (stereo unspecified) | 180 nM | 42.7 nM | – | – | – | –
Oc1ccc2c(c1)CCN(Cc1ccccc1)C2c1ccc(OCCN2CCCC2)cc1 (stereo unspecified) | 42.2 nM | 4.7 nM | – | – | – | –
O=C(N1CCc2cc(O)ccc2C1c1ccccc1)C(F)(F)F (stereo unspecified) | 27.4 nM | 235 nM | – | – | – | –
